The nature of data set [1]: melting temperature; fluorescence melt of hairpins on a sequencing array, two-state fit, raised by 9.35 °C to match UV melts. The note with it: sodium 0.088 M. Summed up:
(§1)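 Cy3 signals were normalised both to pre-quench Cy3 and to control constructs. They came from library hairpins carrying annealed Cy3 and quencher oligos on a sequenced MiSeq flow cell, imaged in 50 mM Na-HEPES pH 8.0, 25 mM NaCl, in 2.5 °C steps up to 60 °C. Bootstrapped two-state fits gave melting temperature and folding enthalpy, and four replicates were combined by inverse variance. Fitted temperatures were then raised by 9.35 °C to match UV melts.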

A short description of data set [2]: folding enthalpy; higher = less favourable; fluorescence melt of hairpins on a sequencing array, two-state fit. The note with it: sodium 0.088 M. Summed up:
as §1

The text below walks through data of the array DNA melting data of Ke et al. (doi:10.1101/2024.01.08.574731).

As to GATCCTTCCTAGGATC ((((((....)))))), the Tm in data set [1] amounted to 52.1 °C. The folding enthalpy in data set [2] was -44.7 kcal/mol.
Taken in the same sequence, the figures for GATCCTTCGCAGGATC ((((((....)))))) were 51.2 °C and -37.3 kcal/mol.
For GATCCTTCGTAGGATC ((((((....)))))), the Tm in data set [1] came to 53 °C. Besides, the folding enthalpy in data set [2] is -33.7 kcal/mol.
As for GATCCTTCTCAGGATC ((((((....)))))), the Tm in data set [1] stood at 50.9 °C. The folding enthalpy in data set [2] is -45 kcal/mol.
In the case of GATCCTTGATAGGATC ((((((....)))))), in data set [1], the Tm worked out at 50.5 °C. Also, in data set [2], the folding enthalpy was -35.4 kcal/mol.
Regarding GATCCTTGCAGGATC ((((((...)))))), the Tm in data set [1] was 57.9 °C. In addition, the folding enthalpy in data set [2] is -33.7 kcal/mol.
With GATCCTTGCCAGGATC ((((((....)))))), the Tm in data set [1] came out at 51.5 °C. For the same sequence, in data set [2], the folding enthalpy is -31 kcal/mol.
Taken in the same sequence, the figures for GATCCTTGCGAGGATC ((((((....)))))) were 54.8 °C and -49.1 kcal/mol.
Turning to GATCCTTTAAGGATC ((((((...)))))), the Tm in data set [1] amounted to 55.6 °C. Besides, the folding enthalpy in data set [2] is -33.1 kcal/mol.
For GATCCTTTCAAGGATC ((((((....)))))), in that order: 57.7 °C and -33.3 kcal/mol.
For the sequence GATCCTTTCAGGATC ((((((...)))))), the Tm in data set [1] was 57.4 °C. Moreover, the folding enthalpy in data set [2] was -41.3 kcal/mol.
Regarding GATCCTTTTAAGGATC ((((((....)))))), the Tm in data set [1] was found to be 57.9 °C. In addition, the folding enthalpy in data set [2] is -36.6 kcal/mol.
For the sequence GATCGAAAAACGATC ((...........)), in data set [1], the Tm worked out at 39.2 °C. Further, in data set [2], the folding enthalpy is -20.3 kcal/mol.
For GATCGAAAAGTCGATC ((((((....)))))), in that order: 45.9 °C and -28.5 kcal/mol.
Taken in the same sequence, the figures for GATCGAACAATCGATC ((((((....)))))) were 47.4 °C and -31.3 kcal/mol.
Take GATCGAACGTTCGATC ((((((....)))))): the Tm in data set [1] was found to be 56.7 °C. Also, the folding enthalpy in data set [2] is -49.3 kcal/mol.
For GATCGAAGCTCGATC ((((((...)))))), in that order: 49.9 °C and -36 kcal/mol.
For GATCGAAGCTTCGATC ((((((....)))))), in that order: 56.5 °C and -49.6 kcal/mol.
For GATCGAAGGATCGATC ((((((....)))))), in that order: 51.4 °C and -22.9 kcal/mol.
As for GATCGAAGGCTCGATC ((((((....)))))), the Tm in data set [1] was 50.1 °C. For the same sequence, the folding enthalpy in data set [2] is -31 kcal/mol.
Consider GATCGAAGTATCGATC ((((((....)))))), for which the Tm in data set [1] was found to be 50.9 °C. Further, the folding enthalpy in data set [2] was -31.7 kcal/mol.
For GATCGAATATTCGATC ((((((....)))))), in that order: 53.3 °C and -44.5 kcal/mol.
For GATCGAATTATCGATC ((((((....)))))), in that order: 50.7 °C and -38.2 kcal/mol.
GATCGAATTCTCGATC ((((((....)))))): the Tm in data set [1] is 51.4 °C. For the same sequence, the folding enthalpy in data set [2] was -43.3 kcal/mol.
On to GATCGACAAGTCGATC ((((((....)))))), for which the Tm in data set [1] was 58.9 °C. In addition, the folding enthalpy in data set [2] is -44.7 kcal/mol.
Take GATCGACAATCGATC ((((((...)))))): the Tm in data set [1] amounted to 46.6 °C. Moreover, the folding enthalpy in data set [2] is -29.4 kcal/mol.
For GATCGACACTCGATC ((((((...)))))), in that order: 49.9 °C and -30.9 kcal/mol.
In the case of GATCGACAGCTCGATC ((((((....)))))), in data set [1], the Tm came to 49.4 °C. In addition, the folding enthalpy in data set [2] is -41.2 kcal/mol.
Taken in the same sequence, the figures for GATCGACCCCTCGATC ((((((....)))))) were 51.7 °C and -47.5 kcal/mol.
For GATCGACGGTTCGATC ((((((....)))))), in that order: 50.7 °C and -39.6 kcal/mol.
For GATCGACTAATCGATC ((((((....)))))), in data set [1], the Tm was 49.9 °C. For the same sequence, in data set [2], the folding enthalpy was -30.3 kcal/mol.
For GATCGACTATCGATC ((((((...)))))), in that order: 49.3 °C and -35.2 kcal/mol.
For GATCGACTGGTCGATC ((((((....)))))), in that order: 62.7 °C and -37.5 kcal/mol.
As for GATCGAGAAGTCGATC ((((((....)))))), the Tm in data set [1] turned out to be 55.4 °C. Also, the folding enthalpy in data set [2] was -31.1 kcal/mol.
As for GATCGAGATATCGATC ((((((....)))))), the Tm in data set [1] amounted to 58.7 °C. For the same sequence, the folding enthalpy in data set [2] is -38.2 kcal/mol.
For GATCGAGCAGTCGATC ((((((....)))))), in that order: 54.3 °C and -39.7 kcal/mol.
For GATCGAGCGGTCGATC ((((((....)))))), in that order: 53 °C and -45.7 kcal/mol.
For the sequence GATCGAGCTTCGATC ((((((...)))))), the Tm in data set [1] turned out to be 51.3 °C. For the same sequence, the folding enthalpy in data set [2] was -33.8 kcal/mol.
Taken in the same sequence, the figures for GATCGAGGAGTCGATC ((((((....)))))) were 53.7 °C and -40.2 kcal/mol.
Regarding GATCGAGGCATCGATC ((((((....)))))), the Tm in data set [1] amounted to 58.5 °C. For the same sequence, in data set [2], the folding enthalpy was -41.8 kcal/mol.
Taken in the same sequence, the figures for GATCGAGTAGTCGATC ((((((....)))))) were 55.9 °C and -34.3 kcal/mol.
GATCGAGTCCTCGATC ((((((....)))))): the Tm in data set [1] was determined as 56.2 °C. For the same sequence, in data set [2], the folding enthalpy was -45.8 kcal/mol.
For GATCGAGTGTCGATC ((((((...)))))), in that order: 49.8 °C and -37.6 kcal/mol.
For the sequence GATCGAGTGTTCGATC ((((((....)))))), in data set [1], the Tm was 51.9 °C. In data set [2], the folding enthalpy was -34.8 kcal/mol.
For GATCGATAACTCGATC ((((((....)))))), the Tm in data set [1] turned out to be 49.3 °C. In data set [2], the folding enthalpy is -36.3 kcal/mol.
In the case of GATCGATATTCGATC ((((((...)))))), the Tm in data set [1] was 52.6 °C. In data set [2], the folding enthalpy was -30.3 kcal/mol.
As for GATCGATCCGTCGATC ((((((....)))))), the Tm in data set [1] worked out at 53.6 °C. Besides, the folding enthalpy in data set [2] is -44.8 kcal/mol.
Taken in the same sequence, the figures for GATCGATCGGTCGATC ((((((....)))))) were 52 °C and -41.6 kcal/mol.
As to GATCGATCTGTCGATC ((((((....)))))), the Tm in data set [1] was found to be 53.1 °C. Moreover, the folding enthalpy in data set [2] was -45.2 kcal/mol.
As to GATCGATCTTTCGATC ((((((....)))))), the Tm in data set [1] came out at 53.1 °C. Besides, the folding enthalpy in data set [2] is -48.8 kcal/mol.
For the sequence GATCGATGACTCGATC ((((((....)))))), in data set [1], the Tm turned out to be 49.5 °C. For the same sequence, in data set [2], the folding enthalpy was -30.5 kcal/mol.
As to GATCGATGATCGATC ((((((...)))))), the Tm in data set [1] was determined as 50.7 °C. In addition, the folding enthalpy in data set [2] was -22.2 kcal/mol.
Take GATCGATGTGTCGATC ((((((....)))))): the Tm in data set [1] came to 57.9 °C. Further, in data set [2], the folding enthalpy is -40.2 kcal/mol.
Taken in the same sequence, the figures for GATCGCAATAGCGATC ((((((....)))))) were 68.4 °C and -26 kcal/mol.
For GATCGCAATGCGATC ((((((...)))))), in that order: 68.5 °C and -33 kcal/mol.
In the case of GATCGCAATTGCGATC ((((((....)))))), the Tm in data set [1] was 67.8 °C. Besides, the folding enthalpy in data set [2] is -31.1 kcal/mol.
Taken in the same sequence, the figures for GATCGCACCCGCGATC ((((((....)))))) were 67.6 °C and -38.9 kcal/mol.
For GATCGCACGAGCGATC ((((((....)))))), in that order: 68.4 °C and -31.7 kcal/mol.
For the sequence GATCGCACGTGCGATC ((((((....)))))), in data set [1], the Tm is 68.8 °C. In addition, the folding enthalpy in data set [2] is -40.4 kcal/mol.
For GATCGCAGCGGCGATC ((((((....)))))), in that order: 68.4 °C and -28.8 kcal/mol.
Consider GATCGCAGCTGCGATC ((((((....)))))), for which the Tm in data set [1] turned out to be 69.3 °C. Besides, the folding enthalpy in data set [2] was -41 kcal/mol.
For GATCGCCAAGCGATC ((((((...)))))), in that order: 67.5 °C and -29.8 kcal/mol.
Taken in the same sequence, the figures for GATCGCCAATGCGATC ((((((....)))))) were 65.3 °C and -38.1 kcal/mol.
Regarding GATCGCCCAAGCGATC ((((((....)))))), the Tm in data set [1] came to 66.7 °C. Further, the folding enthalpy in data set [2] is -23 kcal/mol.
As to GATCGCCCGAAAGGGATC (((..(((....)))))), in data set [1], the Tm was 34.5 °C. For the same sequence, the folding enthalpy in data set [2] is -14.6 kcal/mol.
In the case of GATCGCCCTAGCGATC ((((((....)))))), the Tm in data set [1] is 69.1 °C. Also, the folding enthalpy in data set [2] was -34.4 kcal/mol.
Taken in the same sequence, the figures for GATCGCCGCTGCGATC ((((((....)))))) were 66.9 °C and -38.5 kcal/mol.
Take GATCGCGAAAGCGACATC ((((((....)))..))): in data set [1], the Tm came out at 32.1 °C. In addition, the folding enthalpy in data set [2] is -8.3 kcal/mol.
For GATCGCGAAAGCGGGATC ((((((....)))..))), in that order: 45.5 °C and -14.1 kcal/mol.
For GATCGCGAAAGCGGTATC ((((((....)))..))), in that order: 39 °C and -10.9 kcal/mol.
For GATCGCGAAAGCGTATC ((((((....))).))), the Tm in data set [1] turned out to be 51.8 °C. In addition, the folding enthalpy in data set [2] is -15.5 kcal/mol.
Consider GATCGCGAAAGCGTTATC ((((((....)))..))), for which the Tm in data set [1] worked out at 28.1 °C. Moreover, the folding enthalpy in data set [2] was -15 kcal/mol.
For GATCGCGCCTGCGATC ((((((....)))))), in that order: 69.3 °C and -26.7 kcal/mol.
Take GATCGCGCGGCGATC ((((((...)))))): the Tm in data set [1] stood at 68.5 °C. For the same sequence, the folding enthalpy in data set [2] is -34.6 kcal/mol.
For GATCGCGCGGGCGATC ((((((....)))))), the Tm in data set [1] amounted to 67.2 °C. In addition, the folding enthalpy in data set [2] was -32.9 kcal/mol.
Taken in the same sequence, the figures for GATCGCGCGTGCGATC ((((((....)))))) were 67.9 °C and -26.4 kcal/mol.
